Source: PubChem
The list is not random: actives were taken first. Their share in the collection is about 3.7%.
ERAP1 inh: human ERAP1 aminopeptidase inhibitors, primary screen, biochemical, single point, plate reader; recombinant ERAP1, Leu-AMC fluorescence, 60 min; inhibition, % at 10.7 µM; 340,000 tested, 0.15% active; AID 652197, 2013;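 active means mean replicate inhibition of at least 30%, or all replicates individually reaching that 30% level; inactive means mean below 30% and not every replicate reaching it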;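 further: 0% = neutral control wells and 100% = L-leucinethiol positive control wells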
FGF22 binding: binders of human FGF22 protein, primary screen, FGF22 synaptogenesis inhibitor project, biophysical, thermal shift, single point. Fibroblast growth factor 22 (Homo sapiens), Q9HCT0. recombinant FGF22 thermal shift, SYPRO orange fluorescence; percent of sucrose octasulfate shift, DMSO zero. activity (Tm shift, normalised), % at 9.99 µM. 340,000 tested, 1.5% active;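 active means mean Tm shift, scaled 0 neutral to 100 positive control, at about 1.3% or above, every replicate too, limit read from the data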
CFTR F508del cor: F508del CFTR correction, initial screen, CFBE line, single point | CFBE cells, YFP halide quenching; stimulated with forskolin plus potentiator P3; % fluorescence drop versus neutral controls | activity (quench increase), % at 7.58 µM | 350,000 tested, 0.36% active;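 active means mean added fluorescence quench of at least 8% versus neutral control, with both replicates also reaching 8%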;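 further: cells transiently co-express mutant CFTR-F508del with the halide-sensitive YFP; corrector assay measuring rescue of mutant channel to the surface after 24 h compound exposure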
E-sel inducer: E-selectin induction in HUVECs, primary screen, imaging, HUVEC, immunofluorescence imaging, single point; P16581; normalized: neutral wells 0, TNF-alpha wells 100; activation, % at 7.58 µM; 260,000 tested, 0.37% active;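 active means mean E-selectin-positive cell signal at least 10% of the positive control, reached in at least 60% of replicates, without over 20% cell loss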
Target sequence (P16581 whole entry, looked up): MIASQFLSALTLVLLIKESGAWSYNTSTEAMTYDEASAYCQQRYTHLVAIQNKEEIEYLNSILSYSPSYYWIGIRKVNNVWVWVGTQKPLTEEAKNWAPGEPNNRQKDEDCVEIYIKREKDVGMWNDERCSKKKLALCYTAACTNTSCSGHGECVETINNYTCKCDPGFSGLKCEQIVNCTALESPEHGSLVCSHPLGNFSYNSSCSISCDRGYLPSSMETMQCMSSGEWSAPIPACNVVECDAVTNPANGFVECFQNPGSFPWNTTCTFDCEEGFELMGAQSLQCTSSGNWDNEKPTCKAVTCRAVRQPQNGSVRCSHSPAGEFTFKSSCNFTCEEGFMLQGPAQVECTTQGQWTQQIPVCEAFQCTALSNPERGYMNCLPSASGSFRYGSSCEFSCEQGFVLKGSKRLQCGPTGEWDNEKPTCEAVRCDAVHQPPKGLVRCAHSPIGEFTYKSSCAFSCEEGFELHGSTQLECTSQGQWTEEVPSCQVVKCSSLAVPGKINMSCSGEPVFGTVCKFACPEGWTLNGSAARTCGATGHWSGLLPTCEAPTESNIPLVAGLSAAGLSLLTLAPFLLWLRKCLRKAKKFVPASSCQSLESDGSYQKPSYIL
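Material: HUVEC primary endothelial cells; Amount: 3,000 cells per well; Dosing: single concentration; Medium: EGM-2 growth medium on 0.1% gelatin-coated wells; Read-out basis: percent E-selectin-positive cells; Signal: immunofluorescence imaging; Control set: TNF-alpha, DMSO.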
DENV2 CPE: inhibitors of DENV2 cytopathic effect, primary screen, cell-based, plate reader, single concentration; DENV2-infected cells, cytopathic effect rescue; CPE inhibition, % at 9.99 µM; 350,000 tested, 1.7% active; in the data active means CPE inhibition above about 20%, passing the limit was not always enough; tested in BHK-21 cells;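 further: 0% = median of neutral control wells and 100% = median of positive control wells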
Starred values were filed as active, the others as inactive.

`CCc1ccc(OCc2n[nH]c(=S)n2C(C)CCCC(C)C)cc1` (stereo unspecified) gave ERAP1 inh -3, FGF22 binding 0, CFTR F508del cor 17* and DENV2 CPE -3.
For O=C(C1CCCC1)N1CC[C@@H]2[C@H](CO)Nc3ccc(C4=CCCCC4)cc3[C@@H]21 the results were ERAP1 inh -3, CFTR F508del cor 1, E-sel inducer 50* and DENV2 CPE -4.
Screening CSc1nc2c(c(=O)[nH]1)C(c1ccc(Br)cc1)CC(=O)N2 (stereo unspecified) returned ERAP1 inh 1, FGF22 binding 1 and DENV2 CPE -5.
O=C(Nc1cc(Cl)ccc1N1CCOCC1)C1=COCCO1 was read as ERAP1 inh -5, FGF22 binding 0, CFTR F508del cor 1, E-sel inducer -2 and DENV2 CPE 2.
`CNS(=O)(=O)c1cc(C(=O)O)ccc1OC` gave ERAP1 inh 3, FGF22 binding 43*, CFTR F508del cor -2 and DENV2 CPE 5.
`CN(C)S(=O)(=O)c1ccccc1C#N` gave ERAP1 inh -1, FGF22 binding 0, CFTR F508del cor -2 and DENV2 CPE 0.
For O=C(Nc1ccc(Cl)cn1)C1C(c2ccccc2)C1(Cl)Cl (stereo unspecified) the results were ERAP1 inh 0, FGF22 binding 44*, CFTR F508del cor -3 and DENV2 CPE 9.
For Cc1ccc(SCCN2CCC(NC(=O)OCc3ccccc3)CCC2=O)cc1 (stereo unspecified) the results were ERAP1 inh 0, FGF22 binding 0, CFTR F508del cor 4 and DENV2 CPE 32*.
C[C@H](CO)N1C[C@H](C)[C@H](CN(C)C(=O)NC2CCCCC2)Oc2ccc(NC(=O)Cc3ccccc3)cc2CC1=O was read as ERAP1 inh -7, FGF22 binding 0, CFTR F508del cor -3, E-sel inducer -2 and DENV2 CPE -5.
C[C@@H]1CN([C@@H](C)CO)C(=O)c2cc(N(C)C)ccc2O[C@@H](C)CCCCO[C@H]1CN(C)S(C)(=O)=O was read as ERAP1 inh 1, FGF22 binding 0, CFTR F508del cor 0, E-sel inducer 0 and DENV2 CPE 10.
Screening O=C(N[C@@H]1CC[C@@H](CCNS(=O)(=O)c2ccccc2)O[C@H]1CO)c1cccnc1 returned ERAP1 inh -2, FGF22 binding 0, CFTR F508del cor 4, E-sel inducer -2 and DENV2 CPE 32*.
CO[C@@H]1CN(C)C(=O)c2ccc(NC(=O)Nc3ccccc3Cl)cc2OC[C@@H](C)N(S(=O)(=O)CC(F)(F)F)C[C@H]1C was read as ERAP1 inh 4, FGF22 binding 0, CFTR F508del cor 0, E-sel inducer 0 and DENV2 CPE 2.
`COc1ccc2c3c(n(C)c2c1)[C@@H](CO)N(C(=O)Nc1cccc(F)c1)CC31CN(C)C1` gave ERAP1 inh -1, FGF22 binding 0, CFTR F508del cor 0, E-sel inducer 0 and DENV2 CPE -4.
`C[C@H](CO)N1C[C@H](C)[C@@H](CN(C)Cc2cccnc2)Oc2ncc(C3=CCCCC3)cc2C1=O` gave ERAP1 inh -3, FGF22 binding 0, CFTR F508del cor -2, E-sel inducer -4 and DENV2 CPE 2.
Screening CCCCNC(=O)C[C@@H]1C[C@@]2(C(=O)OC)CCCCC=C2N(CCC2=CCCCC2)C1=O returned ERAP1 inh -2, FGF22 binding 0, CFTR F508del cor 0, E-sel inducer 0 and DENV2 CPE 80*.
Screening O=C1C2CCCCC2C(=O)N1Cc1ccccc1 (stereo unspecified) returned ERAP1 inh -2, FGF22 binding 43*, CFTR F508del cor 0, E-sel inducer 0 and DENV2 CPE -5.
Screening N#C[C@H]1[C@@H](c2ccc(C#Cc3ccccc3F)cc2)[C@H](CO)N1C(=O)C1CC1 returned ERAP1 inh -2, FGF22 binding 0, CFTR F508del cor -1, E-sel inducer 0 and DENV2 CPE 3.
For CCOc1nc2ccccc2cc1C=O the results were ERAP1 inh -3, FGF22 binding 43*, CFTR F508del cor -1, E-sel inducer 3 and DENV2 CPE -2.
Screening Cc1cc2cc(CNC(=O)c3cccc([N+](=O)[O-])c3)ccc2n1C returned ERAP1 inh -1, FGF22 binding 0, CFTR F508del cor 4, E-sel inducer 3 and DENV2 CPE inconclusive.
N#CNC(=Nc1ccc(F)cc1)SCc1ccccc1 was read as ERAP1 inh -1, FGF22 binding 44*, CFTR F508del cor -2 and DENV2 CPE 14.
For CCCNC(=O)N1CC2(C1)[C@H](c1ccccc1)[C@@H](CO)N2C(=O)CC1CC1 the results were ERAP1 inh 2, FGF22 binding 1, CFTR F508del cor -4, E-sel inducer 0 and DENV2 CPE 18.
`COc1ccc(/C=C(\NC(=O)c2ccc([N+](=O)[O-])cc2)C(=O)N2CCOCC2)cc1` gave ERAP1 inh -2, FGF22 binding 43*, CFTR F508del cor -1 and E-sel inducer 0.
Screening Cc1ccc2c(c1)-n1c(nc3ccc(Cl)cc3c1=O)C(CC(C)C)NC2=O (stereo unspecified) returned ERAP1 inh 1, FGF22 binding 0, CFTR F508del cor -1 and E-sel inducer 0.
O=C(C1CC1)N1CC[C@@H]2[C@H](CO)Nc3ccc(C#Cc4ccc(F)cc4)cc3[C@@H]21 was read as FGF22 binding 0, CFTR F508del cor 1, E-sel inducer 34* and DENV2 CPE -13.
For COc1ccc(NC(=O)c2cccc(S(=O)(=O)N3CCc4ccccc43)c2)c(OC)c1 the results were ERAP1 inh -4, FGF22 binding 44*, CFTR F508del cor 3, E-sel inducer 1 and DENV2 CPE 0.
